Results from ChEMBL document CHEMBL1124127, “Central dopaminergic and 5-hydroxytryptaminergic effects of C3-methylated derivatives of 8-hydroxy-2-(di-n-propylamino)tetralin” (J Med Chem, 1988).

Key:
[1] = test system: Rattus norvegicus; assay: Effect on in vivo accumulation of dopamine(DA) was measured in rat limbic system at 2.2 (umol/kg) dose; assay type: functional
How it was run: (§1)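 Non-reserpinized rats got the test drug sc in the neck (5 mL/kg) 60 min before death, and NSD 1015 (573 µmol/kg ip) 30 min before death. After decapitation, the limbic system was dissected on ice, frozen and homogenized in 0.1 M perchloric acid with α-methyl-DOPA internal standard. DA was measured by ion-pair reversed-phase HPLC with electrochemical detection. Data are mean ± SEM (controls n=17-19, treated 3-7), analysed by ANOVA/Dunnett.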

[2] = test system: Rattus norvegicus; assay: Effect on in vivo accumulation of […] was measured in rat corpus striatum at 2.2 (umol/kg) dose; assay type: functional
How it was run: (§2)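 Rats not pretreated with reserpine received test drug (hydrochloride or hydrobromide salt) sc in the neck region 60 min before death. NSD 1015 decarboxylase inhibitor (100 mg/kg, i.e., 573 μmol/kg, ip) was given 30 min before decapitation. Brain was dissected on ice. Tissue was homogenized in 0.1 M perchloric acid with α-methyl-DOPA internal standard. Analytes were quantified by ion-pair reversed-phase HPLC-electrochemical detection. Values are means ± SEM, n = 3-7 per treated group.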

[3] = test system: Rattus norvegicus; assay: Effect on in vivo accumulation of 5-HTP was measured in rat limbic system at 2.2 (umol/kg) dose; assay type: functional; how it was run: as §2
[4] = test system: Rattus norvegicus; assay: Effect on in vivo accumulation of DOPA was measured in rat corpus striatum at 22(Micromol/kg) dose; assay type: functional; how it was run: as §2
[5] = test system: Rattus norvegicus; assay: Effect on in vivo accumulation of DOPA was measured in rat corpus striatum at 2.2 (umol/kg) dose; assay type: functional; how it was run: as §2
[6] = test system: Rattus norvegicus; assay: Effect on in vivo accumulation of 5-HTP was measured in rat corpus striatum at 22(umol/kg) dose; assay type: functional; how it was run: as §2
[7] = test system: Rattus norvegicus; assay: Effect on in vivo accumulation of 5-HTP was measured in rat corpus striatum at 2.2 (umol/kg) dose; assay type: functional; how it was run: as §2
[8] = test system: Rattus norvegicus; assay: Effect on in vivo accumulation of […] was measured in rat corpus striatum at 22(Micromol/kg) dose; assay type: functional; how it was run: as §2
[9] = test system: Rattus norvegicus; assay: Effect on in vivo accumulation of DOPA was measured in rat limbic system at 2.2 (umol/kg) dose; assay type: functional; how it was run: as §2
[10] = test system: Rattus norvegicus; assay: Effect on in vivo accumulation of dopamine(DA) was measured in rat limbic system at 22(Micromol/kg) dose; assay type: functional; how it was run: as §1
[11] = test system: Rattus norvegicus; assay: Effect on in vivo accumulation of 5-HTP was measured in rat limbic system at 22(Micromol/kg) dose; assay type: functional; how it was run: as §2
[12] = test system: Rattus norvegicus; assay: Effect on in vivo accumulation of DOPA was measured in rat limbic system at 22(Micromol/kg) dose; assay type: functional; how it was run: as §2
[13] = target: T1, 5-hydroxytryptamine receptor 1A (Rattus norvegicus, UniProt P19327); assay: Inhibitory activity tested in vitro at 5-hydroxytryptamine 1A receptor binding site in rat
T1 sequence (P19327 whole entry): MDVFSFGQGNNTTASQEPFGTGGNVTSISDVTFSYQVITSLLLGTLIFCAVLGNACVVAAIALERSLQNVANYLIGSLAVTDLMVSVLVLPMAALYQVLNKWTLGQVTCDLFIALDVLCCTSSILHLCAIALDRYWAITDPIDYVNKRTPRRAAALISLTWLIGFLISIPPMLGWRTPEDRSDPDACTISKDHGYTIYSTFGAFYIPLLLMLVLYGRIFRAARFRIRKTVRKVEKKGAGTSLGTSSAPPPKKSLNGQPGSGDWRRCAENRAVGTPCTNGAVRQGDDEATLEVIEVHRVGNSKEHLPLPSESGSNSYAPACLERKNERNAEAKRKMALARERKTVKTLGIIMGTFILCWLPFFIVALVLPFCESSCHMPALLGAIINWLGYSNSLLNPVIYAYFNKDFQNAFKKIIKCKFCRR
How it was run: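 Competition binding used rat brain membranes washed in 50 mM Tris-HCl pH 7.4, preincubated 10 min at 37 °C to remove 5-HT, and used at 10 mg wet tissue/mL. Assay: 1 nM [3H]-8-OH-DPAT, 3 mM CaCl2, 100 µM pargyline, 15 min at 37 °C, then filtration on PEI-treated filters. Nonspecific binding was set with 10 µM 5-HT. IC50 came from four-parameter logistic regression, mean ± SEM of N experiments.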

[14] = test system: Rattus norvegicus; assay: Effect on in vivo accumulation of 5-HTP was measured in rat corpus striatum at 2.5(umol/kg) dose; assay type: functional; how it was run: as §2
[15] = test system: Rattus norvegicus; assay: Effect on in vivo accumulation of DOPA was measured in rat limbic system at 2.5 (umol/kg) dose; assay type: functional; how it was run: as §2
[16] = test system: Rattus norvegicus; assay: Effect on in vivo accumulation of dopamine(DA) was measured in rat limbic system at 25(Micromol/kg) dose; assay type: functional; how it was run: as §1
[17] = test system: Rattus norvegicus; assay: Effect on in vivo accumulation of dopamine(DA) was measured in rat limbic system at 2.5 (umol/kg) dose; assay type: functional; how it was run: as §1
[18] = test system: Rattus norvegicus; assay: Effect on in vivo accumulation of 5-HTP was measured in rat limbic system at 2.5 (umol/kg) dose; assay type: functional; how it was run: as §2
[19] = test system: Rattus norvegicus; assay: Effect on in vivo accumulation of dopamine(DA) was measured in rat limbic system at 50(Micromol/kg) dose; assay type: functional; how it was run: as §1
[20] = test system: Rattus norvegicus; assay: Effect on in vivo accumulation of DOPA was measured in rat corpus striatum at 2.5 (umol/kg) dose; assay type: functional; how it was run: as §2
[21] = test system: Rattus norvegicus; assay: Effect on in vivo accumulation of […] was measured in rat corpus striatum at 25(Micromol/kg) dose; assay type: functional; how it was run: as §2
[22] = test system: Rattus norvegicus; assay: Effect on in vivo accumulation of […] was measured in rat corpus striatum at 2.5 (umol/kg) dose; assay type: functional; how it was run: as §2
[23] = test system: Rattus norvegicus; assay: Effect on in vivo accumulation of DOPA was measured in rat corpus striatum at 25(Micromol/kg) dose; assay type: functional; how it was run: as §2
[24] = test system: Rattus norvegicus; assay: Effect on in vivo accumulation of DOPA was measured in rat limbic system at 50(Micromol/kg) dose; assay type: functional; how it was run: as §2
[25] = test system: Rattus norvegicus; assay: Effect on in vivo accumulation of 5-HTP was measured in rat corpus striatum at 25 (umol/kg) dose; assay type: functional; how it was run: as §2
[26] = test system: Rattus norvegicus; assay: Effect on in vivo accumulation of 5-HTP was measured in rat limbic system at 50(Micromol/kg) dose; assay type: functional; how it was run: as §2
[27] = test system: Rattus norvegicus; assay: Effect on in vivo accumulation of 5-HTP was measured in rat corpus striatum at 50(umol/kg) dose; assay type: functional; how it was run: as §2
[28] = test system: Rattus norvegicus; assay: Effect on in vivo accumulation of […] was measured in rat corpus striatum at 50(Micromol/kg) dose; assay type: functional; how it was run: as §2
[29] = test system: Rattus norvegicus; assay: Effect on in vivo accumulation of DOPA was measured in rat limbic system at 25(Micromol/kg) dose; assay type: functional; how it was run: as §2
[30] = test system: Rattus norvegicus; assay: Effect on in vivo accumulation of 5-HTP was measured in rat limbic system at 25(Micromol/kg) dose; assay type: functional; how it was run: as §2
[31] = test system: Rattus norvegicus; assay: Effect on in vivo accumulation of DOPA was measured in rat corpus striatum at 50(Micromol/kg) dose; assay type: functional; how it was run: as §2

## CCCN(CCC)[C@H]1Cc2c(O)cccc2C[C@@H]1C (stereo in doubt; (+)-11)
[1]
  Activity: 1067 ng/g
[2]
  Activity: 5158 ng/g
[3]
  Activity: 144 ng/g
[4]
  Activity: 959 ng/g
[5]
  Activity: 1008 ng/g
[6]
  Activity: <56.4 ng/g
[7]
  Activity: 87.3 ng/g
[8]
  Activity: <4089 ng/g
[9]
  Activity: 389 ng/g
[10]
  Activity: <839 ng/g
[11]
  Activity: <89.5 ng/g
[12]
  Activity: 400 ng/g
[13]
  IC50: 60.5 nM

## CCCN(CCC)[C@H]1Cc2c(O)cccc2C[C@H]1C (stereo in doubt; (-)-15)
[14]
  Activity: 96.6 ng/g
[15]
  Activity: <463 ng/g
[16]
  Activity: 1094 ng/g
[17]
  Activity: 1133 ng/g
[18]
  Activity: 163 ng/g
[19]
  Activity: 1065 ng/g
[20]
  Activity: 1080 ng/g
[21]
  Activity: 4751 ng/g
[22]
  Activity: 4439 ng/g
[23]
  Activity: 1241 ng/g
[24]
  Activity: 396 ng/g
[25]
  Activity: <65.4 ng/g
[26]
  Activity: <88.3 ng/g
[13]
  IC50: 486 nM
[27]
  Activity: <45.8 ng/g
[28]
  Activity: 5282 ng/g
[29]
  Activity: <521 ng/g
[30]
  Activity: <120 ng/g
[31]
  Activity: 1001 ng/g
